The values below come from ChEMBL document CHEMBL1129264, “Mercaptoacyl dipeptides as orally active dual inhibitors of angiotensin-converting enzyme and neutral endopeptidase” (1996).

Experiment [1] has as its target T1, Angiotensin-converting enzyme (Rattus norvegicus) (UniProt P47820).
T1 sequence (whole entry): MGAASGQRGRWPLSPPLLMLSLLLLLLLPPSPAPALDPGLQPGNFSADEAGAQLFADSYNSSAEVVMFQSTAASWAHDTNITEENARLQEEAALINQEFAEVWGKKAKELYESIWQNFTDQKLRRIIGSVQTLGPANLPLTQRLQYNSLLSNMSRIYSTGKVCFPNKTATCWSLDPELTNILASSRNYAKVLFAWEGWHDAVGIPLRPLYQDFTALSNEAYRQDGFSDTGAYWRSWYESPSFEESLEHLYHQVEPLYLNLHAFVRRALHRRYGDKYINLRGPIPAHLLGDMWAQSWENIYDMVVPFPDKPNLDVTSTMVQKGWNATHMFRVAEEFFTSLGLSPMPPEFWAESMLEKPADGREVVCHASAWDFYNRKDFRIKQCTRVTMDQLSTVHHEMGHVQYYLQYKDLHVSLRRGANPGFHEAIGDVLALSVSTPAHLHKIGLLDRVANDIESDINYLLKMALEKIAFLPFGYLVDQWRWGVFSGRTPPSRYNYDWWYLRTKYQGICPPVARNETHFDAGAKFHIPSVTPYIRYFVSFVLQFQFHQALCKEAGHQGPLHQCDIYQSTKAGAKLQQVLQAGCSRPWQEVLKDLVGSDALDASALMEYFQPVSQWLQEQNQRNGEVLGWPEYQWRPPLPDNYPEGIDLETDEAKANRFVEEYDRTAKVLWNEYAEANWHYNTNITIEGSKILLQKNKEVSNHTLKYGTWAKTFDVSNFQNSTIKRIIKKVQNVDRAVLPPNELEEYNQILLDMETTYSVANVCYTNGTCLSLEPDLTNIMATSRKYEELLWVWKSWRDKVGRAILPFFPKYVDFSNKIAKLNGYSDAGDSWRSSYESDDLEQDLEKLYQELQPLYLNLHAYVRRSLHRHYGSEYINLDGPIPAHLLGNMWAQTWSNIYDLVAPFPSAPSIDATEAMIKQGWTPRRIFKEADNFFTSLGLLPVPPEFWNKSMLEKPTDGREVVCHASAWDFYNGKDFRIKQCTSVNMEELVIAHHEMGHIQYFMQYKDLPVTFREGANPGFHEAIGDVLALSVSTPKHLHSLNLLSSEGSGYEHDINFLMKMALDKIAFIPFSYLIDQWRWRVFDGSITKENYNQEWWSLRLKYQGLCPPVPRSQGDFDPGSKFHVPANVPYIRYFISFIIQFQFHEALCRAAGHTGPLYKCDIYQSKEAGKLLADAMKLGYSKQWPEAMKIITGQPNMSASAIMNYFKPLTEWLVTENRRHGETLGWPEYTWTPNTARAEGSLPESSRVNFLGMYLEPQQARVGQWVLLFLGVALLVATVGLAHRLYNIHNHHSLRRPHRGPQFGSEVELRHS
As to the kind of experiment: Compound was tested for plasma inhibition of Angiotensin I converting enzyme activity in the conscious rat. Expressed as Inhibition of AI pressor response at 2 hr at a dose of 12.1 mg/kg po. More on the design: dose 12.1 mg/kg. The class given is organism-based. A digest of the protocol: (§1)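 Male conscious normotensive Sprague-Dawley rats (275-390 g), given femoral arterial and venous catheters under methohexital sodium (75 mg/kg ip) anesthesia. Next day, pressor responses to three angiotensin-I challenges (300 ng/kg iv) recorded by direct arterial pressure. Compound then dosed orally, and AI challenge repeated at set times. Each post-dose response compared with the mean of the three baseline responses, giving % inhibition.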

Experiment [2] concerns the target T1, Angiotensin-converting enzyme (Rattus norvegicus). In words: Compound was tested for plasma inhibition of Angiotensin I converting enzyme activity in the conscious rat. Expressed as Inhibition of AI pressor response at 6 hr at a dose of 12.1 mg/kg po. It is filed as organism-based. More on the design: dose 12.1 mg/kg. A digest of the protocol:
(§2)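 Male conscious normotensive Sprague-Dawley rats (275-390 g), prepared under methohexital sodium (75 mg/kg ip) with femoral arterial and venous catheters. The next day, pressor responses to three angiotensin-I challenges (300 ng/kg iv) were recorded. Compound was then given orally and angiotensin-I challenges were repeated at set times. Percent inhibition is relative to the mean of the three baseline responses.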

The target is the same in experiment [3]. In words: Compound was tested for plasma inhibition of Angiotensin I converting enzyme activity in the conscious rat. Expressed as Inhibition of AI pressor response at 1 hr at a dose of 12.1 mg/kg po. The class given is organism-based. More on the design: dose 12.1 mg/kg. In a few lines:
as §1

Experiment [4] has the same target. In words: Compound was tested for plasma inhibition of Angiotensin I converting enzyme activity in the conscious rat. Expressed as Inhibition of AI pressor response at 4 hr at a dose of 12.1 mg/kg po. It is filed as organism-based. Set-up: dose 12.1 mg/kg. A digest of the protocol:
as §1

Experiment [5] has the same target. In words: Compound was tested for plasma inhibition of Angiotensin I converting enzyme activity in the conscious rat. Expressed as Inhibition of AI pressor response at 2 hr at a dose of 11.7 mg/kg po. The class given is organism-based. Set-up: dose 11.7 mg/kg. A digest of the protocol: as §1
Experiment [6] shares this target. In words: Compound was tested for plasma inhibition of Angiotensin I converting enzyme activity in the conscious rat. Expressed as Inhibition of AI pressor response at 6 hr at a dose of 11.7 mg/kg po. It is filed as organism-based. Set-up: dose 11.7 mg/kg. In a few lines: as §2
The target is the same in experiment [7]. As to the kind of experiment: Compound was tested for plasma inhibition of Angiotensin I converting enzyme activity in the conscious rat. Expressed as Inhibition of AI pressor response at 4 hr at a dose of 11.7 mg/kg po. Set-up: dose 11.7 mg/kg. It is filed as organism-based. A digest of the protocol:
as §1

Experiment [8] relates to Rattus norvegicus. In words: Plasma ANF Concentration in the Conscious Rat at a dose of 11.7(po)mg/kg at 1 h. The class given is functional. A digest of the protocol: (§3)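 Male Sprague-Dawley rats (275-390 g) received femoral artery and vein catheters under ketamine (150 mg/kg)/acepromazine and recovered for 24 h, tethered, before study conscious. ratANF(99-126) was infused at 450 ng/kg/min iv for 5 h. Baseline blood was drawn at 60 min into the infusion, then compound was given po.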

In experiment [9] the test system is Rattus norvegicus. In words: Plasma ANF Concentration in the Conscious Rat at a dose of 11.7(po)mg/kg at 2 h. The class given is functional. In a few lines: as §3
Experiment [10] concerns Rattus norvegicus. In words: Plasma ANF Concentration in the Conscious Rat at a dose of 11.7(po)mg/kg at 4 h. The class given is functional. In a few lines: as §3
For experiment [11], the system named is Rattus norvegicus. In words: Plasma ANF Concentration in the Conscious Rat at a dose of 11.7(po)mg/kg at 0.5 h. It is filed as functional. A digest of the protocol: as §3
In experiment [12] the target is T1, Angiotensin-converting enzyme (Rattus norvegicus). In words: Compound was tested for plasma inhibition of Angiotensin I converting enzyme activity in the conscious rat. Expressed as Inhibition of AI pressor response at 1 hr at a dose of 11.7 mg/kg po. The class given is organism-based. More on the design: dose 11.7 mg/kg. In a few lines: as §1
Experiment [13] has the same target. In words: Compound was tested for plasma inhibition of Angiotensin I converting enzyme activity in the conscious rat. Expressed as Inhibition of AI pressor response at 2 hr at a dose of 12.4 mg/kg po. The class given is organism-based. More on the design: dose 12.4 mg/kg. A digest of the protocol: as §1
The target is the same in experiment [14]. In words: Compound was tested for plasma inhibition of Angiotensin I converting enzyme activity in the conscious rat. Expressed as Inhibition of AI pressor response at 1 hr at a dose of 12.4 mg/kg po. It is filed as organism-based. More on the design: dose 12.4 mg/kg. A digest of the protocol: as §1
For experiment [15] the target is unchanged. In words: Compound was tested for plasma inhibition of Angiotensin I converting enzyme activity in the conscious rat. Expressed as Inhibition of AI pressor response at 4 hr at a dose of 12.4 mg/kg po. It is filed as organism-based. More on the design: dose 12.4 mg/kg. In a few lines: as §1
Experiment [16] shares this target. In words: Compound was tested for plasma inhibition of Angiotensin I converting enzyme activity in the conscious rat. Expressed as Inhibition of AI pressor response at 6 hr at a dose of 12.4 mg/kg po. The class given is organism-based. Set-up: dose 12.4 mg/kg. A digest of the protocol: as §2
The target is the same in experiment [17]. As to the kind of experiment: Compound was tested for plasma inhibition of Angiotensin I converting enzyme activity in the conscious rat. Expressed as Inhibition of AI pressor response at 6 hr at a dose of 14.5 mg/kg po. It is filed as organism-based. Set-up: dose 14.5 mg/kg. In a few lines: as §2
For experiment [18] the target is unchanged. As to the kind of experiment: Compound was tested for plasma inhibition of Angiotensin I converting enzyme activity in the conscious rat. Expressed as Inhibition of AI pressor response at 1 hr at a dose of 14.5 mg/kg po. The class given is organism-based. Set-up: dose 14.5 mg/kg. In a few lines: as §1
Experiment [19] has the same target. In words: Compound was tested for plasma inhibition of Angiotensin I converting enzyme activity in the conscious rat. Expressed as Inhibition of AI pressor response at 4 hr at a dose of 14.5 mg/kg po. The class given is organism-based. Set-up: dose 14.5 mg/kg. In a few lines: as §2
Experiment [20] shares this target. As to the kind of experiment: Compound was tested for plasma inhibition of Angiotensin I converting enzyme activity in the conscious rat. Expressed as Inhibition of AI pressor response at 2 hr at a dose of 14.5 mg/kg po. It is filed as organism-based. Set-up: dose 14.5 mg/kg. In a few lines:
as §1

In general, inhibition refers to the drop in the measured response relative to a control, in per cent.

Consider `CCCOC(=O)[C@H](Cc1ccc(O)cc1)NC(=O)C1(NC(=O)[C@H](SC(C)=O)C(C)C)CCCC1`, for which the inhibition in experiment [1] stood at 69%; in experiment [2] it was 19%; in experiment [3] it was 74%; in experiment [4] it was 37%.

Consider `CCOC(=O)[C@H](Cc1ccc(OC)cc1)NC(=O)C1(NC(=O)[C@H](SC(C)=O)C(C)C)CCCC1`, for which the inhibition is 81% in experiment [5], 77% in [6], 79% in experiment [7] and 73% in experiment [12]. The Control in [8] was 346%; in [9] it was 250%; in [10], 251%; in [11], 275%.

Take `CC(=O)S[C@@H](C(=O)NC1(C(=O)N[C@@H](Cc2ccc(O)cc2)C(=O)OCC(C)C)CCCC1)C(C)C`: the inhibition in experiment [13] worked out at 77%; in experiment [14] it was 76%; in experiment [15] it was 69%; in experiment [16], 20%.

Regarding `CCOC(=O)CC(=O)Oc1ccc(C[C@H](NC(=O)C2(NC(=O)[C@H](SC(C)=O)C(C)C)CCCC2)C(=O)OCC)cc1`, the inhibition in experiment [17] came to 73%; in [18], 88%; in experiment [19] it was 82%; in experiment [20], 78%.

In the case of `COC(=O)[C@H](Cc1ccc(OC)cc1)NC(=O)C1(NC(=O)[C@H](SC(C)=O)C(C)C)CCCC1`, the inhibition in experiment [5] turned out to be 90%; in experiment [6] it was 78%; in experiment [7], 87%; in [12], 97%. For the same compound, the Control in experiment [8] was 337%; in experiment [9] it was 263%; in experiment [10], 342%; in [11], 279%.
